Screening results from PubChem.
Beta cell apopt: blocks beta cell apoptosis. INS-1E cytokine-induced death, ATP luminescence, 48 h; percent of positive-control rescue, neutral wells zero. protection from apoptosis, % (concentration not given with the values). 300,000 compounds, 0.8% hits. AID 435005;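 active means Every replicate reaches about 75%, or at least half do and their mean reaches it too, limit read from the data; inconclusive means At least half of replicates reach the limit but their mean does not; inactive means Under half of replicates reach the limit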;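 further: higher means more ATP so stronger rescue from cytokine killing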
Mdm2-MdmX inh: inhibitors of human Mdm2/MdmX interaction; O15151+Q00987; SaOS-2 split-luciferase Mdm2/MdmX complementation, luminescence; inhibition, % at 8 µM; 330,000 compounds, 3% hits; AID 485346;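 active means inhibition of at least 50% at 8 µM in the primary screen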
Target sequence (O15151 whole entry, looked up): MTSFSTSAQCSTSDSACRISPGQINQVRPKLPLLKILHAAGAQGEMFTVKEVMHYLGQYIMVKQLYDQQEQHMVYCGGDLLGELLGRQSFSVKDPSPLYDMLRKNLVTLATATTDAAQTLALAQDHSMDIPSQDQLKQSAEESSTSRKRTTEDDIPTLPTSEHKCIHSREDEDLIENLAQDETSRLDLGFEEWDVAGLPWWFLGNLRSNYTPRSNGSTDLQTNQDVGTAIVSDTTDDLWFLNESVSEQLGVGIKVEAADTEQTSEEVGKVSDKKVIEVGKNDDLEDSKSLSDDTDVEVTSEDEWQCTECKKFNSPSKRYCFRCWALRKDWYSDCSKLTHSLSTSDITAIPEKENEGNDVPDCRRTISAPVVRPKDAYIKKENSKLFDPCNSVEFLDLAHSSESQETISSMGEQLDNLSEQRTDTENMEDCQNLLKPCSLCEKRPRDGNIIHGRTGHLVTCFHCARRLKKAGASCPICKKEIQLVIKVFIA
Target sequence (Q00987 whole entry, looked up): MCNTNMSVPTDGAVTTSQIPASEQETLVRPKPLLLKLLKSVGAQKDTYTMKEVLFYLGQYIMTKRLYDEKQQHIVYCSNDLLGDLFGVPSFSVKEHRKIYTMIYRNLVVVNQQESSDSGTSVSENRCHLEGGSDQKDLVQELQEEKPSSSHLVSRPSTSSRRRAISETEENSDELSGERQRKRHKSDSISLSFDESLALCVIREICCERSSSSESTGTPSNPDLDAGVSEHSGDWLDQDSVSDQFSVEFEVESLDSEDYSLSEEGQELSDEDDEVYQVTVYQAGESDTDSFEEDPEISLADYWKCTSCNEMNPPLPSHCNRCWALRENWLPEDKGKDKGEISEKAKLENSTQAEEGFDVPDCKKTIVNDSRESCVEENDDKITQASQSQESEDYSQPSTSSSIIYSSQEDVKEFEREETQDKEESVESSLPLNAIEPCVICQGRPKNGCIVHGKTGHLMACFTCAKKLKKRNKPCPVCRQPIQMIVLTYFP
CSC inhib: blocks cancer stem cells. inhibition, % at 7.5 µM. 300,000 compounds, 1.1% hits. cancer stem cell-like cells viability, luminescence; in the data active means inhibition above about 75%; inconclusive means no clear call, values can overlap the other calls; tested in HMLE shEcad cells
SKKanGAS inh: SKKanGAS growth inhibition. S. pyogenes SKKanGAS, kanamycin growth, BacTiter-Glo, 6 h. inhibition, % at 7.5 µM. 300,000 compounds, 1.3% hits;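 active means mean replicate score, as percent of positive control median, at least 50; inconclusive means mean below 50 but one replicate at or above 50; inactive means mean and every replicate below 50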;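 further: strain carries kanamycin resistance gene driven by streptokinase promoter and grows in 40 µg/ml kanamycin; loss of luminescence reflects streptokinase promoter inhibition or plain growth inhibition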
Calb FLC: C. albicans growth modulation with fluconazole; 300,000 compounds, 0.57% hits; C. albicans CaCi-2 (fluconazole-resistant clinical isolate) + fluconazole, Alamar Blue growth, 48 h; growth inhibition, % (test concentration not listed);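 active means growth inhibition above about 58% in most replicates, limit read from the data, passing the limit was not always enough; inconclusive means exactly half the replicates above a set limit; inactive means most replicates below a set limit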;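 further: all wells also contain fluconazole at 8 µg/ml as a sub-toxic cotreatment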
T cruzi repl: blocks replication of Trypanosoma cruzi | T. cruzi beta-gal in NIH3T3, luminescence, 90 h | inhibition, % (no concentration beside the values) | 300,000 compounds, 1.4% hits | AID 1885;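 active means mean inhibition across valid replicates above about 55%, limit read from the data; inconclusive means mean below that limit but half or more replicates reach it; inactive means mean below it, under half of replicates reach it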;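 further: signal also drops with host cell toxicity which is not excluded here; higher percent means less beta-gal luminescence so fewer parasites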
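Assay system: NIH/3T3 fibroblasts plus reporter T. cruzi. Amount: NIH/3T3 cells, 5,000 per well. Buffer or medium: DMEM, 2% fetal bovine serum. Doses: compound pinned at 50 nL/well, DMSO. Schedule: ≥90 h infection period, 3 h prior cell attachment. Signal: luminescent β-galactosidase signal after 60 min lysis. Read-out: parasite load inhibition, %.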
Mdm2 MdmX conf: human Mdm2/MdmX binding inhibition, confirmed | shares compounds with Mdm2-MdmX inh | luminescent assay | 10,000 compounds, 55% hits | inhibition, % at 8 µM; in the data active means inhibition above about 40%
Full FLuc ctr: counter-screen for Mdm2/MdmX inhibitors: full-length luciferase; shares compounds with Mdm2-MdmX inh; AID 504607; 6,200 compounds, 77% hits; SaOS-2 full-length luciferase counterscreen, luminescence; inhibition, % at 8 µM;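 active means mean inhibition at 8 µM reaching about 37%, which flags the compound as non-specific, limit read from the data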;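 further: p53-null SaOS-2 cells with luciferase driven by a doxycycline-inducible promoter; compound on cells about two nights before reading with doxycycline added after day one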
Of the large screens only hits and unclear results are named; the others gave an inactive call (follow-up assays come after a bar, where shown); ! = not active in a repeat. Shown are actives, neighbours in structure and some others; about 5.7% of the full set was active somewhere.

O=C(NCc1cccnc1)C(=O)Nc1ccc([N+](=O)[O-])cc1	none (no result: CSC inhib)
c1ccc(Nc2ncnc3[nH]ncc23)cc1	none
O=C1N[C@@H](Cc2ccccc2)COC(=O)[C@@H](Cc2ccc(F)cc2)CC/C=C/C[C@H]1CC(=O)N(CCO)Cc1ccccc1	Mdm2-MdmX inh 52 (no result: SKKanGAS inh, Calb FLC, T cruzi repl) | Mdm2 MdmX conf inactive
CC(C)CCNc1nnnc2c1sc1nc(N3CCOCC3)c3c(c12)CC(C)(C)SC3	Mdm2-MdmX inh 51 | Mdm2 MdmX conf inactive
CCCCOc1ccc(C(=O)C(CN2CCOCC2)c2ccccc2)cc1 (configuration not stated)	Mdm2-MdmX inh 94, CSC inhib 111 | Mdm2 MdmX conf 74 | Full FLuc ctr inactive
COc1ccc(/C(N)=N/OC(=O)c2ccco2)cc1	none
COc1ccccc1CNC(=O)N1CCN(S(=O)(=O)c2ccccc2)CC1	none
O=C(O)c1ccc(-n2cccc2/C=C2/SC(=O)N(CC(=O)N3CCCC3)C2=O)cc1	none
CCN(CC)c1nc(C#N)cc(-c2ccc(OC)cc2)n1	Mdm2-MdmX inh 53.8 | Mdm2 MdmX conf 65.0 | Full FLuc ctr 47.0
Cn1nnnc1Sc1ncnc2scc(-c3cccc(C(F)(F)F)c3)c12	Mdm2-MdmX inh 100 (no result: CSC inhib, SKKanGAS inh, Calb FLC, T cruzi repl) | Mdm2 MdmX conf 99 | Full FLuc ctr 53
C=CC[C@H](CC(=O)OC(C)(C)C)C(=O)OC[C@H]1CCCN1C(=O)[C@@H](CC=C)CC(=O)N(CCO)Cc1ccccc1	none (no result: CSC inhib, SKKanGAS inh, Calb FLC, T cruzi repl)
COc1cccc2[nH]c3c(N4CCCC(C)C4)ncnc3c12 (configuration not stated)	none
O=C(COC(=O)c1oc2ccccc2c1COc1ccccc1)NCCN1C(=O)CSC1=O	none (no result: Beta cell apopt)
COC(=O)c1c(NC(=O)c2ccc([N+](=O)[O-])o2)sc2c1CCN(C(C)C)C2	Mdm2-MdmX inh 97.4, SKKanGAS inh 57.0 | Mdm2 MdmX conf 98.5 | Full FLuc ctr 47.7
Cc1ccccc1-c1cc(C(=O)Nc2sc(C(=O)OC(C)C)c(C)c2C#N)c2ccccc2n1	Mdm2-MdmX inh 71.7, CSC inhib 111.3, SKKanGAS inh 58.5 | Mdm2 MdmX conf 95.0 | Full FLuc ctr inactive
CCN1CCCC1CNC(=O)c1cc(S(=O)(=O)N(C)C)ccc1Cl (configuration not stated)	none
Cc1sc2nc(CSC(C)C(=O)N(C)CC(=O)Nc3ccccc3C(F)(F)F)[nH]c(=O)c2c1C (configuration not stated)	Mdm2-MdmX inh 51.0 | Mdm2 MdmX conf inactive
Cc1ccc(C2=CC(=O)C[C@H](c3ccc4c(c3)OCO4)C2)cc1	none (no result: SKKanGAS inh, Calb FLC, T cruzi repl)
CCOc1cc(NC(=O)c2ccco2)c(OCC)cc1NC(=O)COc1ccccc1C	Mdm2-MdmX inh 99 | Mdm2 MdmX conf inactive | Full FLuc ctr inactive
CCOc1ccccc1NC(=O)c1cc(C(=O)c2cc(Br)ccc2O)coc1=N	Mdm2-MdmX inh 55 (no result: SKKanGAS inh) | Mdm2 MdmX conf 60 | Full FLuc ctr 69
O=C(Nc1cccc(F)c1)N1CCCCCC1	SKKanGAS inh inconclusive
COc1ccc(CNC(=O)c2nc(S(=O)(=O)Cc3ccccc3)ncc2Cl)cc1	Mdm2-MdmX inh 77 | Mdm2 MdmX conf 94 | Full FLuc ctr inactive
CN(C)c1ccc(/C=C2\C(=N)N3C(=NC2=O)Sc2cc(S(C)(=O)=O)ccc23)cc1	Mdm2-MdmX inh 89 (no result: Beta cell apopt) | Mdm2 MdmX conf inactive
CC1=NN(c2ccc(C)c(C)c2)C(=O)/C1=C\C=C\c1ccc([N+](=O)[O-])o1	Beta cell apopt 84, Mdm2-MdmX inh 77 | Mdm2 MdmX conf 57 | Full FLuc ctr 41
Cc1ccccc1C(=O)NCC(=O)NCC1(N2CCOCC2)CCCCC1	none
O=C1NC(=O)c2cc(Oc3ccc([N+](=O)[O-])cc3)ccc21	none
COc1ccc(C(=O)Nc2nc(-c3cccs3)cs2)cc1	none
CC(C)CC1NC(=O)N(CC(=O)N2c3ccccc3NC(=O)C2(C)C)C1=O (configuration not stated)	none
CN1CCN(CCNC(=O)c2ccc3nc(-c4ccc(F)cc4)c(-c4ccc(F)cc4)nc3c2)CC1	Mdm2-MdmX inh 54.4 | Mdm2 MdmX conf inactive
Fc1ccc([C@@H]2CCNC[C@H]2COc2ccc3c(c2)OCO3)cc1	Mdm2-MdmX inh 50.6 (no result: Beta cell apopt) | Mdm2 MdmX conf inactive | Full FLuc ctr 55.6
S=C(NCc1ccc2[nH]c3c(c2c1)CCCC3)Nc1ccccc1Cl	Mdm2-MdmX inh 64.2 (no result: CSC inhib) | Mdm2 MdmX conf inactive
Cn1c(=O)n(C)c2cc(NC(=O)CCl)ccc21	Mdm2-MdmX inh 69 | Mdm2 MdmX conf 67 | Full FLuc ctr 46
Nc1c(S(=O)(=O)c2cccs2)c2nc3ccccc3nc2n1/N=C/c1cccc(O)c1	Mdm2-MdmX inh 79, CSC inhib 97, SKKanGAS inh 72 | Mdm2 MdmX conf 56 | Full FLuc ctr 86
Cc1ccc(-c2nn(-c3ccccc3)cc2NC(=O)CCl)cc1	Mdm2-MdmX inh 66 | Mdm2 MdmX conf inactive
CCCCCCCC(=O)Nc1ccc(C(=O)N/N=C/c2cccc([N+](=O)[O-])c2)cc1	Beta cell apopt 94.7, Mdm2-MdmX inh 87.8 | Mdm2 MdmX conf inactive
O=c1cc(CN2CCN(c3cccc(Cl)c3)CC2)c2cc(O)c(-c3ccccc3)cc2o1	none
COc1ccc(C(=O)NC(CC(=O)O)c2cc([N+](=O)[O-])ccc2Cl)c(SC)c1 (configuration not stated)	none
COc1ccc2c(c1)CC/C2=N\OC(=O)c1cccc(C)c1	Mdm2-MdmX inh 96.6 | Mdm2 MdmX conf 54.6 | Full FLuc ctr inactive
Cc1ccc(CC(=O)NCC(c2ccco2)N(C)C)cc1C (configuration not stated)	none (no result: Beta cell apopt)
Cc1cc(O)c(/C=N/OCc2ccc(Cl)cc2Cl)c(=O)o1	none
Cc1cccc(CCN(CC(=O)NCc2ccc(F)cc2)C(=O)c2csnn2)c1	none (no result: CSC inhib)
CCC12C(=O)C(CC)(C(c3ccccc3)=C1c1ccccc1)[C@@H]1C(=O)N(c3ccccc3)C(=O)C12 (some centres not stated)	Mdm2-MdmX inh 54 | Mdm2 MdmX conf 65 | Full FLuc ctr 59
COc1ccc(S(=O)(=O)N2CC(C)N(C(=O)N3CCOCC3)C2)cc1 (configuration not stated)	none
Cc1ccccc1OCc1n(CC(=O)OC2CC(C)CCC2C(C)C)c2ccccc2[n+]1C (configuration not stated)	Beta cell apopt 114, Mdm2-MdmX inh 65, Calb FLC 99!, T cruzi repl 65 | Mdm2 MdmX conf 99 | Full FLuc ctr 60
Cc1nc2c(sc3nc(N4CCOCC4)c4c(c32)CC(C)(C)OC4)c(-c2ccc(Cl)cc2)c1C(=O)O	Mdm2-MdmX inh 64 | Mdm2 MdmX conf inactive
COC(=O)[C@H](CCSC)NC(=O)Cn1cnc2c(SC)nc(N)nc21	none (no result: CSC inhib, SKKanGAS inh, Calb FLC, T cruzi repl)
NC(=O)[C@@H]1CC2(CC(c3cccc(NC(=O)COc4ccc(Cl)cc4)c3)=NO2)CN1C(=O)COc1ccc(Cl)cc1 (some centres not stated)	Mdm2-MdmX inh 59 | Mdm2 MdmX conf inactive
